“And” between values parts separate entries of the source, which are not always exact repeats. Identical values can stand only once.
How the values were obtained:
Type in all cases: functional
Mus musculus [1] = assay: Minimum effective dose at which mice were protected against tonic-extension produced by maximal electroshock during testing 120 min after intraperitoneal dosage; conditions: ip, 2 h, read-out: MED
Method in brief: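 Male Swiss-Webster mice (22-32 g), N = 5 per dose; dosed ip at 10, 30, 100, 300 mg/kg. Tested 120 min after dosing for protection against tonic extension from maximal electroshock. Value is the dose level at which two or more mice were protected.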

Mus musculus [2] = assay: Lowest dose level at which mice fell off inverted screen during testing 120 min after intraperitoneal dosage
Method in brief: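 Male Swiss-Webster mice (22-32 g), N = 5 per dose, given 10, 30, 100, 300 mg/kg ip. Tested 120 min after dosing on an inverted wire mesh screen. Value is the lowest dose level at which two or more mice fell off.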

Mus musculus [3] = assay: Effective dose required for the inhibition of spontaneous locomotion after intraperitoneal administration in experiment 1; conditions: ip
Mus musculus [4] = assay: Effective dose required to inhibit ataxia after intraperitoneal administration in experiment 2; conditions: ip
Method in brief: (§1)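 Ataxia in mice after ip dosing: in-house, falling from an inverted wire mesh screen (Swiss-Webster mice); in NINCDS studies, falling from a rotating rod (CF-1 mice, 30% polyethylene glycol vehicle). ED50 was obtained by quantal probit analysis.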

Mus musculus [5] = assay: Effective dose required to inhibit ataxia after intraperitoneal administration in experiment 1; conditions: ip; method in brief: as §1
Mus musculus [6] = assay: Effective dose against convulsions induced by maximal electroshock (MES) after intraperitoneal administration in experiment 1; conditions: ip
Method in brief: (§2)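 Mice dosed ip and challenged by maximal electroshock, scoring protection from seizures; N = 10 mice per time-course point. ED50 was obtained by quantal probit analysis. Swiss-Webster mice were used in-house; CF-1 mice were used in NINCDS testing, where drug was in 30% polyethylene glycol at 10 mL/kg.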

Mus musculus [7] = assay: Effective dose against convulsions induced by clonic pentylenetetrazole after intraperitoneal administration in experiment 2; conditions: ip
Method in brief: (§3)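 Male CF-1 mice (25-35 g) dosed ip. Pentylenetetrazol 85 mg/kg in 0.9% NaCl was given sc at the dorsal neck, and mice were observed 30 min. An anticonvulsant effect was prevention of all clonic seizures (≥5 s forelimb clonus). ED50 was obtained by quantal probit analysis; NINCDS testing used 30% polyethylene glycol vehicle.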

Mus musculus [8] = assay: Effective dose against convulsions induced by maximal electroshock (MES) after intraperitoneal administration in experiment 2; conditions: ip; method in brief: as §2
[9] = Protective index, ratio of ED50 ataxia and ED50 MES
Method in brief: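 Protective index is the ratio of the ataxia ED50 to the maximal electroshock ED50. Both were ip in mice and derived by quantal probit analysis.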

Mus musculus [10] = assay: Effective dose against convulsions induced by clonic pentylenetetrazole after intraperitoneal administration in experiment 1; conditions: ip; method in brief: as §3

Compound | minimal effective dose (Mus musculus [1]) [mg/kg] | MTC (Mus musculus [2]) [mg/kg] | further results
CCCCCCCCc1cccc(N2CCNCC2)n1 | 10 | 30 | –
CCCc1cccc(N2CCNCC2)n1.Cl | 10 | 3 | –
Cc1cccc(N2CCNCC2)n1.Cl.Cl | > 300 | 30 | –
CCCCCCCc1cccc(N2CCN(C)CC2)n1.Cl | 30 | 300 | –
CCCCCCCc1cccc(N2CCCCC2)n1 | > 300 | >300 | –
O=C1NC(=O)C(c2ccccc2)(c2ccccc2)N1 [PHENYTOIN] | – | – | ED50 (Mus musculus [3]): > 65 mg/kg; ED50 (Mus musculus [4]): 65 mg/kg; ED50 (Mus musculus [5]): 82 mg/kg; ED50 (Mus musculus [6]): 8 mg/kg; ED50 (Mus musculus [7]): > 100 mg/kg
CCCCSc1cccc(N2CCNCC2)n1 | 100 | 100 | –
CCCCCCCc1cccc(N2CCNCC2)n1 | 10 | 100 | ED50 (Mus musculus [8]): 6.4 mg/kg; ED50 (Mus musculus [3]): 13 mg/kg; Ratio [9]: 5.1 and 4.5; ED50 (Mus musculus [4]): 29 mg/kg; ED50 (Mus musculus [5]): 45 mg/kg; ED50 (Mus musculus [6]): 8.8 mg/kg; ED50 (Mus musculus [7]): 21 mg/kg
CC(C)c1cccc(N2CCNCC2)n1.Cl.Cl | > 300 | 30 | –
CCCCCCCc1cccc(N2CCCNCC2)n1 | 30 | 100 | –
CCCCCc1cccc(N2CCNCC2)n1 | 10 | 30 | –
CCCCCCCCCCc1cccc(N2CCNCC2)n1 | 30 | 100 | –
Cl.c1cc(CC2CCCCC2)nc(N2CCNCC2)c1 | 100 | 100 | –
CC(C)(C)c1cccc(N2CCNCC2)n1.Cl | > 300 | 30 | –
CCCCCCCc1cccc(N2CCOCC2)n1 | 300 | >300 | –
CCCCc1cccc(N2CCNCC2)n1 | 30 | 10 | –
c1ccc(CCc2cccc(N3CCNCC3)n2)cc1 | > 300 | 100 | –
NC(=O)N1c2ccccc2C=Cc2ccccc21 [CARBAMAZEPINE] | – | – | ED50 (Mus musculus [8]): 8.8 mg/kg; ED50 (Mus musculus [3]): 50 mg/kg; Ratio [9]: 8.2; ED50 (Mus musculus [4]): 72 mg/kg; ED50 (Mus musculus [5]): 41 mg/kg; ED50 (Mus musculus [6]): 9.8 mg/kg; ED50 (Mus musculus [7]): > 100 mg/kg; ED50 (Mus musculus [10]): > 100 mg/kg
CCCCCCc1cccc(N2CCNCC2)n1 | 10 | 100 | ED50 (Mus musculus [8]): 16 mg/kg; ED50 (Mus musculus [3]): 20 mg/kg; Ratio [9]: 3 and 2.9; ED50 (Mus musculus [4]): 46 mg/kg; ED50 (Mus musculus [5]): 22 mg/kg; ED50 (Mus musculus [6]): 7.3 mg/kg; ED50 (Mus musculus [7]): > 100 mg/kg
CCCCCCCc1ccnc(N2CCNCC2)c1 | 30 | 100 | –
CCCCCCC(CCCCCC)c1cccc(N2CCNCC2)n1 | > 300 | 100 | –
CCCCCCCCCc1cccc(N2CCNCC2)n1 | 10 | 30 | ED50 (Mus musculus [8]): 7.8 mg/kg; ED50 (Mus musculus [3]): 26 mg/kg; Ratio [9]: 5.4; ED50 (Mus musculus [4]): 42 mg/kg; ED50 (Mus musculus [5]): 30 mg/kg; ED50 (Mus musculus [6]): 5.6 mg/kg; ED50 (Mus musculus [7]): > 100 mg/kg

Source: ChEMBL document CHEMBL1124485, “6-Alkyl-N,N-disubstituted-2-pyridinamines as anticonvulsant agents” (1989)
